These results are taken from ChEMBL document CHEMBL3085625, “Synthesis, biological evaluation and molecular modeling studies of some novel thiazolidinediones with triazole ring” (Eur J Med Chem, 2013).

Values after ≈ are worked out from the molar mass of the structure shown.

The test system of one assay is HepG2. Kind of assay: Cytotoxicity against human HepG2 cells after 24 hrs by MTT assay. The class given is functional, cell-based. To be noted: HepG2, 24 h. In a few lines: (§1)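 MTT read-out: viable-cell mitochondrial dehydrogenase reduces tetrazolium to formazan, which is dissolved in DMSO and read at 570 nm. IC50 reported in μg/ml. Doxorubicin serves as positive control.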
A general note: Tetrazolium dyes change colour on reduction, which living cells bring about.

Assay [1] can be described thus: Cytotoxicity against human IMR32 cells after 24 hrs by MTT assay. As to conditions: IMR-32, 24 h. The format is functional, cell-based. In a few lines:
as §1

The test system of the next assay is MCF7. Kind of assay: Cytotoxicity against human MCF7 cells after 24 hrs by MTT assay. The class given is functional, cell-based. As to conditions: MCF7, 24 h. The gist of the method: as §1
The nature of assay [2]: Inhibition of alpha-glucosidase (unknown origin) using p-nitrophenyl-alpha-D-glucopyranoside as substrate assessed as p-nitrophenol formation incubated for 5 mins prior to substrate addition measured after 5 mins by spectrophotometry. The gist of the method:
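Test samples (5 mg/mL DMSO stock) in 100 mM phosphate buffer pH 6.8 preincubated 5 min with yeast α-glucosidase (0.76 U/mL) or crude rat intestinal enzyme (supernatant of sonicated acetone powder in saline, centrifuged). Then 5 mM p-nitrophenyl-α-D-glucopyranoside added; p-nitrophenol read at 405 nm after 5 min. Sample blanks without substrate; DMSO controls. Inhibition = (1−B/A)×100. Triplicate; IC50 by regression of mean inhibition.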

Turning to `O=C1S/C(=C\c2ccc3c(c2)OCO3)C(=O)N1Cc1cn(-c2ccc(Cl)c(F)c2)nn1`, the IC50 (in the assay on HepG2; in assay [1]; in the assay on MCF7; in assay [2]) was more than 100 µg/mL in each case.
For `COc1ccc(C)cc1-n1cc(CN2C(=O)S/C(=C\c3ccc4c(c3)OCO4)C2=O)nn1`, the 50% inhibitory concentration (IC50) (in general, the concentration that gives 50% inhibition) with HepG2 was 45 µg/mL (≈ 99.9 µM); in assay [1], 52.6 µg/mL (≈ 117 µM); in the assay with MCF7, 34 µg/mL (≈ 75.5 µM); in assay [2] it was more than 100 µg/mL.
The matching figures for `O=C1S/C(=C\c2ccc3c(c2)OCO3)C(=O)N1Cc1cn(CCc2ccccc2)nn1`: 31 µg/mL (≈ 71.4 µM), 52.6 µg/mL (≈ 121 µM), 30 µg/mL (≈ 69 µM) and 0.3 µg/mL (≈ 0.69 µM).
On to `CCCCCCn1cc(CN2C(=O)S/C(=C\c3ccc4c(c3)OCO4)C2=O)nn1`, for which the IC50 in the assay on HepG2 was 67 µg/mL (≈ 162 µM); in assay [1] it was 77.6 µg/mL (≈ 187 µM); in the assay on MCF7, 43 µg/mL (≈ 104 µM); in assay [2] it was more than 100 µg/mL.
On the same counts, the results for `O=C1S/C(=C\c2ccc3c(c2)OCO3)C(=O)N1Cc1cn(-c2ccc(F)cc2)nn1` are more than 100 µg/mL, more than 100 µg/mL, 96.2 µg/mL (≈ 227 µM) and more than 100 µg/mL.
For the compound `O=C1S/C(=C\c2ccc3c(c2)OCO3)C(=O)N1Cc1cn(-c2ccc(Cl)cc2)nn1`, the half-inhibitory concentration (IC50) is more than 100 µg/mL in the assay with HepG2, more than 100 µg/mL in assay [1], more than 100 µg/mL in the assay with MCF7 and 33.6 µg/mL (≈ 76.2 µM) in assay [2].
As to `O=C1S/C(=C\c2ccc3c(c2)OCO3)C(=O)N1Cc1cn(-c2ccccc2Cl)nn1`, the IC50 in the assay with HepG2 was more than 100 µg/mL; in assay [1] it was more than 100 µg/mL; with MCF7 it was 87 µg/mL (≈ 197 µM); in assay [2], 40 µg/mL (≈ 90.7 µM).
With `O=C1S/C(=C\c2ccc3c(c2)OCO3)C(=O)N1Cc1cn(-c2ccccc2[N+](=O)[O-])nn1`, the 50% inhibitory concentration (IC50) is more than 100 µg/mL in the assay with HepG2, more than 100 µg/mL in assay [1], more than 100 µg/mL with MCF7 and 0.1 µg/mL (≈ 0.222 µM) in assay [2].
Consider `CC(C)c1ccc(-n2cc(CN3C(=O)S/C(=C\c4ccc5c(c4)OCO5)C3=O)nn2)cc1`, for which the IC50 came out at 66 µg/mL (≈ 147 µM) in the assay with HepG2, 97.5 µg/mL (≈ 217 µM) in assay [1], 78 µg/mL (≈ 174 µM) in the assay on MCF7 and 0.3 µg/mL (≈ 0.669 µM) in assay [2].
Regarding `Cc1ccc(-n2cc(CN3C(=O)S/C(=C\c4ccc5c(c4)OCO5)C3=O)nn2)cc1`, the IC50 was more than 100 µg/mL in the assay on HepG2, more than 100 µg/mL in assay [1], more than 100 µg/mL in the assay on MCF7 and 75.5 µg/mL (≈ 180 µM) in assay [2].
On to `O=C1S/C(=C\c2ccc3c(c2)OCO3)C(=O)N1Cc1cn(-c2ccc(F)c(F)c2)nn1`, for which the 50% inhibitory concentration (IC50) (in the assay on HepG2; in assay [1]; with MCF7; in assay [2]) was more than 100 µg/mL each time.
For the compound `C[C@H]1O[C@H](O[C@H]2[C@H](O)[C@@H](O)[C@@H](O[C@H]3[C@H](O)[C@@H](O)C(O)O[C@@H]3CO)O[C@@H]2CO)[C@H](O)[C@@H](O)[C@@H]1N[C@H]1C=C(CO)[C@@H](O)[C@H](O)[C@H]1O` (some centres not stated) [ACARBOSE], the IC50 in assay [2] was 12.5 µg/mL (≈ 19.4 µM).
`COc1cccc2c1C(=O)c1c(O)c3c(c(O)c1C2=O)C[C@@](O)(C(=O)CO)C[C@@H]3O[C@H]1C[C@H](N)[C@H](O)[C@H](C)O1` [DOXORUBICIN]: the IC50 was 0.6 µg/mL (≈ 1.1 µM) in the assay with HepG2 and 0.8 µg/mL (≈ 1.47 µM) in assay [1].
